Experimental data taken from ChEMBL document CHEMBL1145453, “Abietane diterpenes from Salvia miltiorrhiza inhibit the activation of hypoxia-inducible factor-1” (J Nat Prod, 2007).

Legend:
[1] = target: T1, Hypoxia inducible factors; HIF-1-alpha, HIF-2-alpha (Homo sapiens, UniProt Q16665+Q99814); experiment: Inhibition of HIF1 activation in human Hep3B cells assessed as inhibition of hypoxia-induced luciferase expression after 16 hrs by reporter assay; format: cell-based; conditions: hep 3b2
Summary of the method: (§1)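 Cells transiently cotransfected with pGL3-HRE-luciferase (six HRE copies from human VEGF gene) plus pRL-CMV, plated at 5 × 10^4 cells/well, grown 48 h, then exposed to varied compound concentrations (up to 20 µM) for 16 h at 1% O2/94% N2/5% CO2, 37 °C. Dual-luciferase read-out, firefly normalized to Renilla; IC50 from mean ± SD of three experiments; 17-DMAG positive control.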

AGS [2] = experiment: Viability of human AGS cells under normoxic conditions after 24 hrs by MTT assay; format: functional, cell-based
Summary of the method: (§2)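 Cells seeded 5 × 10^4/well, settled 3 h at 37 °C, then exposed to a concentration range of compound under normoxia or hypoxia (1% O2) for 24 h. MTT (10 µL of 5 mg/mL stock) added for 4 h, formazan dissolved in DMSO, absorbance at 570 nm; LD50 derived, mean ± SD of three experiments.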

[3] = Viability of human Hep3B cells under normoxic conditions after 24 hrs by MTT assay; format: functional, cell-based, Hep 3B2; summary of the method: as §2
[4] = target: T1, Hypoxia inducible factors; HIF-1-alpha, HIF-2-alpha; experiment: Inhibition of HIF1 activation in human AGS cells assessed as inhibition of hypoxia-induced luciferase expression after 16 hrs by reporter assay; format: cell-based; summary of the method: as §1
[5] = Viability of human Hep3B cells under hypoxic conditions after 24 hrs by MTT assay; format: functional, cell-based, Hep 3B2; summary of the method: as §2
AGS [6] = experiment: Viability of human AGS cells under hypoxic conditions after 24 hrs by MTT assay; format: functional, cell-based; summary of the method: as §2
Hep 3B2 [7] = experiment: Inhibition of hypoxia-induced HIF1alpha accumulation in Hep3B cells; format: functional, cell-based; conditions: Homo sapiens
Summary of the method: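 Hep3B cells plated at 1.5 × 10^5 cells per cm2, grown overnight at 37 °C, exposed to a range of concentrations for 1 h, then held 12 h hypoxic (1% O2, 94% N2, 5% CO2, 37 °C). HIF-1α was measured in total lysates (50 µg) by Western blot after 6% SDS-PAGE with rabbit anti-HIF-1α, with ECL detection. TOPO I served as loading control.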

Hep 3B2 [8] = experiment: Inhibition of hypoxia-induced secreted VEGF levels in Hep3B cells after 16 hr by ELISA; conditions: Homo sapiens
[9] = Suppression of hypoxia-induced VEGF mRNA expression in Hep3B cells after 1 hr by RT-PCR; format: functional, cell-based; conditions: Homo sapiens; Hep 3B2; in the assay text read “after 16 hr” for “after 1 hr”
Summary of the method: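 Hep3B cells pretreated 1 h with graded compound concentrations, then held 16 h under hypoxia (1% O2, 94% N2, 5% CO2, 37 °C). Total RNA isolated and VEGF transcript detected by RT-PCR, product identity confirmed by sequencing.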

SMILES | IC50 [1] [µM] | IC50 (AGS [2]) [µM] | IC50 [3] [µM] | IC50 [4] [µM] | IC50 [5] [µM] | IC50 (AGS [6]) [µM] | IC50 (Hep 3B2 [7]) [µM] | IC50 (Hep 3B2 [8]) [µM] | Activity [9]
Cc1cccc2c3c(ccc12)C(=O)C(C(C)C)=CC3=O [12-DEOXYTANSHINQUINONE B] | 10.6 | 21.6 | > 50 | 15.1 |  |  |  |  | 
CO[C@H]1/C=C\C=C(/C)C(=O)NC2=CC(=O)C(NCCN(C)C)=C(C[C@@H](C)C[C@H](OC)[C@H](O)[C@@H](C)/C=C(\C)[C@@H]1OC(N)=O)C2=O [ALVESPIMYCIN] | 0.061 |  | > 50 | 0.036 |  |  |  |  | 
C[C@H]1COC2=C1C(=O)C(=O)c1c2ccc2c1CCCC2(C)C [CRYPTOTANSHINONE] | 1.36 | 13.5 | > 30 | 1.58 | > 30 | 10.2 |  |  | 
Cc1cccc2c3c(ccc12)C(=O)C(C(C)CO)=C(O)C3=O (stereo unspecified) [DANSHENXINKUN A] | > 20 | > 50 | > 50 | > 20 |  |  |  |  | 
Cc1cccc2c3c(ccc12)C(=O)C(=O)C1=C3OC[C@H]1C [DIHYDROISOTANSHINONE II] | > 20 | > 50 | > 50 | > 20 |  |  |  |  | 
Cc1cccc2c3c(ccc12)C1=C(C(=O)C3=O)[C@@H](C)CO1 [DIHYDROTANSHINONE I] | 2.29 | > 50 | > 50 | 2.05 | > 50 | 47.7 | 3.2 |  | 
COC(=O)[C@@]1(C)CCCc2c1ccc1c2C(=O)C(=O)c2c(C)coc2-1 [METHYL TANSHINONATE] | 7.34 | > 50 | > 50 | 7.48 |  |  |  |  | 
C[C@H](CO)C1=C(O)C(=O)c2c(ccc3c2CCCC3(C)C)C1=O [NEOCRYPTOTANSHINONE] | > 20 | > 50 | > 50 | 12.7 |  |  |  |  | 
CC(C)C1=CC(=O)c2c(ccc3c2C=CCC3(C)C)C1=O [SIBIRIQUINONE A] | 0.28 | 35.7 | > 50 | 0.34 | > 50 | 21.2 | 0.4 | 3.5 | Dose-dependent effect
CC(C)C1=CC(=O)c2c(ccc3c2CCCC3(C)C)C1=O [SIBIRIQUINONE B] | 3.18 | > 50 | > 50 | 3.36 | > 50 | > 50 |  |  | 
Cc1coc2c1C(=O)C(=O)c1c-2ccc2c1CCCC2(C)C [TANSHINONE IIA] | 6.18 | 10 | > 50 | 7.53 | > 50 | 6.8 |  |  | 
Cc1coc2c1C(=O)C(=O)c1c-2ccc2c(C)cccc12 [TANSHINONE I] | 8.51 | > 50 | > 50 | 12.5 |  |  |  |  | 
